From ChEMBL document CHEMBL2176886, “Anti-AIDS agents 90. novel C-28 modified bevirimat analogues as potent HIV maturation inhibitors” (J Med Chem, 2012)
Calls of active or inactive are those of the source. No cut-off for these calls is given here.

Key:
[1] = test system: Human immunodeficiency virus 1; assay: Antiviral activity against HIV1 infected in human TZM-bl cells assessed as reduction of viral […] after 48 hrs by luciferase reporter gene assay; assay type: functional, organism-based
In short: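 Single-round infection of TZM-bl cells (HeLa clone expressing CD4 and CCR5, HIV-1 LTR-driven firefly luciferase) with HIV-1 at 200 TCID50 mixed with samples. Luminescence read after 48 h. IC50 is the concentration giving 50% lower RLU than virus control wells, after subtracting background RLU.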

[2] = test system: Human immunodeficiency virus 1; assay: Antiviral activity against HIV1 infected in human TZM-bl cells assessed as reduction of viral entry after 48 hrs by luciferase reporter gene assay; assay type: functional, organism-based
In short: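 Single-round infection of TZM-bl cells (HeLa clone expressing CD4/CCR5 with HIV-1 LTR-driven firefly luciferase) with HIV-1 at 200 TCID50 mixed with test samples. After 48 h, medium was replaced with Bright-Glo reagent and luminescence read. IC50 is the concentration giving 50% RLU reduction versus virus-control wells after background subtraction.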

[3] = test system: Human immunodeficiency virus 1; assay: Antiviral activity against HIV1 NL4-3 infected in human MT4 cells assessed as p24 antigen level at 10 uM after 4 days by ELISA; assay type: functional, organism-based
[4] = test system: Human immunodeficiency virus 1; assay: Antiviral activity against HIV1 NL4-3 infected in human MT4 cells assessed as p24 antigen level after 4 days by ELISA; assay type: functional, organism-based; settings: Human immunodeficiency virus 1, NL4-3, MT4, 96 h
In short: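 MT-4 cells infected with HIV-1 NL4-3 variants at MOI 0.01; supernatants harvested day 4 post-infection for p24 antigen capture ELISA. IC50 is the concentration inhibiting replication by 50%; values are averages of at least three separate experiments.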

MT4 = assay: Cytotoxicity against human MT4 cells after 2 days; assay type: cell-based; settings: mt4, 48 h
[5] = Therapeutic index, ratio of CC50 for human MT4 cells to IC50 for HIV-1 NL4-3; assay type: cell-based; settings: read-out: Ratio CC50/IC50
In short: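 TI calculated as CC50 (mock-infected MT-4 growth, 2 days) divided by IC50 (HIV-1 NL4-3 replication in MT-4 cells, p24 ELISA at day 4).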

In the case of `C=C(C)[C@@H]1CC[C@]2(C(=O)OCCC)CC[C@]3(C)[C@H](CC[C@@H]4[C@@]5(C)CC[C@H](O)C(C)(C)[C@@H]5CC[C@]43C)[C@@H]12`, the Activity [1] is reported as “Active”, the Activity [2] is reported as “inactive” and the Activity [3] is reported as “inactive”.
For `C=C(C)[C@@H]1CC[C@]2(C(=O)OCOCCOC)CC[C@]3(C)[C@H](CC[C@@H]4[C@@]5(C)CC[C@H](O)C(C)(C)[C@@H]5CC[C@]43C)[C@@H]12`, the Activity [2] was “inactive” and the Activity [3] was “inactive”.
For `C=C(C)[C@@H]1CC[C@]2(C(=O)N3CCN(CCCCC(=O)O)CC3)CC[C@]3(C)[C@H](CC[C@@H]4[C@@]5(C)CC[C@H](O)C(C)(C)[C@@H]5CC[C@]43C)[C@@H]12`, the Activity [2] was “inactive” and the Activity [3] was “inactive”.
With `C=C(C)[C@@H]1CC[C@]2(C(=O)OCCCCCC)CC[C@]3(C)[C@H](CC[C@@H]4[C@@]5(C)CC[C@H](OC(=O)CC(C)(C)C(=O)O)C(C)(C)[C@@H]5CC[C@]43C)[C@@H]12` the Activity [1] was “Active”, the IC50 [4] was 1800 nM and the CC50 (MT4) was 14800 nM. For the same compound, the Activity [2] was “inactive” and the selectivity ratio [5] was 8.3.
With `C=C(C)[C@@H]1CC[C@]2(C(=O)OCCCCCCCC)CC[C@]3(C)[C@H](CC[C@@H]4[C@@]5(C)CC[C@H](OC(=O)CC(C)(C)C(=O)O)C(C)(C)[C@@H]5CC[C@]43C)[C@@H]12` the Activity [2] was “inactive” and the Activity [3] was “inactive”.
For `C=C(C)[C@@H]1CC[C@]2(C(=O)OCCCCCC)CC[C@]3(C)[C@H](CC[C@@H]4[C@@]5(C)CC[C@H](O)C(C)(C)[C@@H]5CC[C@]43C)[C@@H]12`, the Activity [1] was “Active”, the Activity [2] was “inactive” and the Activity [3] was “inactive”.
For `C=C(C)[C@@H]1CC[C@]2(C(=O)OCCC)CC[C@]3(C)[C@H](CC[C@@H]4[C@@]5(C)CC[C@H](OC(=O)CC(C)(C)C(=O)O)C(C)(C)[C@@H]5CC[C@]43C)[C@@H]12`, the Activity [1] was “Active”, the IC50 [4] was 88 nM and the CC50 (MT4) was 10400 nM. The Activity [2] was “inactive” and the selectivity ratio [5] was 118.
For `C=C(C)[C@@H]1CC[C@]2(C(=O)OCc3cn([C@H]4C[C@H](n5cc(C)c(=O)[nH]c5=O)O[C@@H]4CO)nn3)CC[C@]3(C)[C@H](CC[C@@H]4[C@@]5(C)CC[C@H](OC(=O)CC(C)(C)C(=O)O)C(C)(C)[C@@H]5CC[C@]43C)[C@@H]12`, the IC50 [4] was 100 nM, the CC50 (MT4) was 11000 nM and the Activity [2] was “inactive”. The selectivity ratio [5] was 101.
In the case of `C=C(C)[C@@H]1CC[C@]2(C(=O)OCCOCCOCCOCCOC(=O)CC(C)(C)C(=O)O)CC[C@]3(C)[C@H](CC[C@@H]4[C@@]5(C)CC[C@H](OC(=O)CC(C)(C)C(=O)O)C(C)(C)[C@@H]5CC[C@]43C)[C@@H]12`, the IC50 [4] is reported as 79 nM, the CC50 (MT4) is reported as 8900 nM and the Activity [2] is reported as “inactive”. The selectivity ratio [5] was 111.
In the case of `C#CCOC(=O)[C@]12CC[C@@H](C(=C)C)[C@@H]1[C@H]1CC[C@@H]3[C@@]4(C)CC[C@H](OC(=O)CC(C)(C)C(=O)O)C(C)(C)[C@@H]4CC[C@@]3(C)[C@]1(C)CC2`, the IC50 [4] is reported as 67 nM, the CC50 (MT4) is reported as 15300 nM and the Activity [2] is reported as “inactive”. It also gave a selectivity ratio [5] of 226.
For `C=C(C)[C@@H]1CC[C@]2(C(=O)O)CC[C@]3(C)[C@H](CC[C@@H]4[C@@]5(C)CC[C@H](OCOC)C(C)(C)[C@@H]5CC[C@]43C)[C@@H]12`, the Activity [2] was “inactive” and the Activity [3] was “inactive”.
For `C=C(C)[C@@H]1CC[C@]2(C(=O)N3CCC(CCCC(=O)NC)CC3)CC[C@]3(C)[C@H](CC[C@@H]4[C@@]5(C)CC[C@H](O)C(C)(C)[C@@H]5CC[C@]43C)[C@@H]12`, the Activity [2] was “inactive” and the Activity [3] was “inactive”.
For `C=C(C)[C@@H]1CC[C@]2(C(=O)N3CCC(CCCC(=O)NCCCN4CCOCC4)CC3)CC[C@]3(C)[C@H](CC[C@@H]4[C@@]5(C)CC[C@H](O)C(C)(C)[C@@H]5CC[C@]43C)[C@@H]12`, the Activity [2] was “inactive” and the Activity [3] was “inactive”.
For `C=C(C)[C@@H]1CC[C@]2(C(=O)OCCOCCOCCOCCO)CC[C@]3(C)[C@H](CC[C@@H]4[C@@]5(C)CC[C@H](O)C(C)(C)[C@@H]5CC[C@]43C)[C@@H]12`, the Activity [2] was “inactive” and the Activity [3] was “inactive”.
In the case of `C=C(C)[C@@H]1CC[C@]2(C(=O)OCCCCCCCC)CC[C@]3(C)[C@H](CC[C@@H]4[C@@]5(C)CC[C@H](O)C(C)(C)[C@@H]5CC[C@]43C)[C@@H]12`, the Activity [2] is reported as “inactive” and the Activity [3] is reported as “inactive”.
With `C=C(C)[C@@H]1CC[C@]2(C(=O)OCCCCCC(=O)OCC)CC[C@]3(C)[C@H](CC[C@@H]4[C@@]5(C)CC[C@H](OC(=O)CC(C)(C)C(=O)O)C(C)(C)[C@@H]5CC[C@]43C)[C@@H]12` the Activity [1] was “Active”, the IC50 [4] was 56 nM and the CC50 (MT4) was 8600 nM. For the same compound, the Activity [2] was “inactive” and the selectivity ratio [5] was 154.
For `C=C(C)[C@@H]1CC[C@]2(C(=O)N3CCC(CCCC(=O)N4CCOCC4)CC3)CC[C@]3(C)[C@H](CC[C@@H]4[C@@]5(C)CC[C@H](OC(=O)CC(C)(C)C(=O)O)C(C)(C)[C@@H]5CC[C@]43C)[C@@H]12`, the IC50 [4] was 70 nM, the CC50 (MT4) was 10900 nM and the Activity [2] was “inactive”. For the same compound, the selectivity ratio [5] was 156.
For `C=C(C)[C@@H]1CC[C@]2(C(=O)N3CCN(CCCC(=O)O)CC3)CC[C@]3(C)[C@H](CC[C@@H]4[C@@]5(C)CC[C@H](O)C(C)(C)[C@@H]5CC[C@]43C)[C@@H]12`, the Activity [2] was “inactive” and the Activity [3] was “inactive”.
For `C=C(C)[C@@H]1CC[C@]2(C(=O)ON3C(=O)CCC3=O)CC[C@]3(C)[C@H](CC[C@@H]4[C@@]5(C)CC[C@H](OC(=O)CC(C)(C)C(=O)O)C(C)(C)[C@@H]5CC[C@]43C)[C@@H]12`, the IC50 [4] was 130 nM, the CC50 (MT4) was 11000 nM and the Activity [2] was “inactive”. For the same compound, the selectivity ratio [5] was 86.2.
With `C=C(C)[C@@H]1CC[C@]2(C(=O)OCCCc3ccccc3)CC[C@]3(C)[C@H](CC[C@@H]4[C@@]5(C)CC[C@H](O)C(C)(C)[C@@H]5CC[C@]43C)[C@@H]12` the Activity [2] was “inactive” and the Activity [3] was “inactive”.
With `C=C(C)[C@@H]1CC[C@]2(C(=O)OCOC)CC[C@]3(C)[C@H](CC[C@@H]4[C@@]5(C)CC[C@H](OC(=O)CC(C)(C)C(=O)O)C(C)(C)[C@@H]5CC[C@]43C)[C@@H]12` the IC50 [4] was 170 nM, the CC50 (MT4) was 12400 nM and the Activity [2] was “inactive”. For the same compound, the selectivity ratio [5] was 70.9.
In the case of `C=C(C)[C@@H]1CC[C@]2(C(=O)OCOC)CC[C@]3(C)[C@H](CC[C@@H]4[C@@]5(C)CC[C@H](O)C(C)(C)[C@@H]5CC[C@]43C)[C@@H]12`, the Activity [2] is reported as “inactive” and the Activity [3] is reported as “inactive”.
In the case of `C=C(C)[C@@H]1CC[C@]2(C(=O)ON3C(=O)CCC3=O)CC[C@]3(C)[C@H](CC[C@@H]4[C@@]5(C)CC[C@H](O)C(C)(C)[C@@H]5CC[C@]43C)[C@@H]12`, the Activity [2] is reported as “inactive” and the Activity [3] is reported as “inactive”.
With `C=C(C)[C@@H]1CC[C@]2(C(=O)OCOCCOC)CC[C@]3(C)[C@H](CC[C@@H]4[C@@]5(C)CC[C@H](OCOCCOC)C(C)(C)[C@@H]5CC[C@]43C)[C@@H]12` the Activity [2] was “inactive” and the Activity [3] was “inactive”.
For `C=C(C)[C@@H]1CC[C@]2(C(=O)N3CCC(CCCC(=O)NCCN4CCOCC4)CC3)CC[C@]3(C)[C@H](CC[C@@H]4[C@@]5(C)CC[C@H](O)C(C)(C)[C@@H]5CC[C@]43C)[C@@H]12`, the Activity [2] was “inactive” and the Activity [3] was “inactive”.
In the case of `C=C(C)[C@@H]1CC[C@]2(C(=O)N3CCC(CCCC(=O)NC)CC3)CC[C@]3(C)[C@H](CC[C@@H]4[C@@]5(C)CC[C@H](OC(=O)CC(C)(C)C(=O)O)C(C)(C)[C@@H]5CC[C@]43C)[C@@H]12`, the IC50 [4] is reported as 240 nM, the CC50 (MT4) is reported as greater than 13300 nM and the Activity [2] is reported as “inactive”. The selectivity ratio [5] was greater than 55.5.
With `C=C(C)[C@@H]1CC[C@]2(C(=O)OCCCCCC(=O)OCC)CC[C@]3(C)[C@H](CC[C@@H]4[C@@]5(C)CC[C@H](O)C(C)(C)[C@@H]5CC[C@]43C)[C@@H]12` the Activity [2] was “inactive” and the Activity [3] was “inactive”.
In the case of `C=C(C)[C@@H]1CC[C@]2(C(=O)O)CC[C@]3(C)[C@H](CC[C@@H]4[C@@]5(C)CC[C@H](O)C(C)(C)[C@@H]5CC[C@]43C)[C@@H]12`, the Activity [2] is reported as “Active”.
In the case of `C#CCOC(=O)[C@]12CC[C@@H](C(=C)C)[C@@H]1[C@H]1CC[C@@H]3[C@@]4(C)CC[C@H](O)C(C)(C)[C@@H]4CC[C@@]3(C)[C@]1(C)CC2`, the Activity [2] is reported as “inactive” and the Activity [3] is reported as “inactive”.
With `C=C(C)[C@@H]1CC[C@]2(C(=O)N3CCC(CCCC(=O)N4CCOCC4)CC3)CC[C@]3(C)[C@H](CC[C@@H]4[C@@]5(C)CC[C@H](O)C(C)(C)[C@@H]5CC[C@]43C)[C@@H]12` the Activity [2] was “inactive” and the Activity [3] was “inactive”.
In the case of `C=C(C)[C@@H]1CC[C@]2(C(=O)O)CC[C@]3(C)[C@H](CC[C@@H]4[C@@]5(C)CC[C@H](OCOCCOC)C(C)(C)[C@@H]5CC[C@]43C)[C@@H]12`, the Activity [2] is reported as “inactive” and the Activity [3] is reported as “inactive”.
With `C=C(C)[C@@H]1CC[C@]2(C(=O)OCOC)CC[C@]3(C)[C@H](CC[C@@H]4[C@@]5(C)CC[C@H](OCOC)C(C)(C)[C@@H]5CC[C@]43C)[C@@H]12` the Activity [2] was “inactive” and the Activity [3] was “inactive”.
